# Results pooled from the literature.
# Lines come from different studies, so protocols differ.
# CYP3A7: Cytochrome P450 3A7 (CYP3A7, Homo sapiens, UniProt P24462)
SMILES,tested on,assay,system,conditions,quantity,value
N#C[C@@]12C[C@@H]1[C@@H](n1cnc3c(N[C@@H](C4CCC4)C4CC4)nc(I)nc31)[C@H](O)[C@@H]2O,,metabolic stability,"mouse, liver microsomes",1 h,compound remaining,72.6%
O=[N+]([O-])c1cccc(/C=N/c2c(-c3ccccc3)nc3ccc(Cl)cn23)c1,MT4,"cell growth or viability, MTT",,5 days,CC50,82.1 µg/mL
COc1ccc2c(O[C@@H]3C[C@H]4C(=O)N[C@]5(C(=O)NS(=O)(=O)C6CC6)C[C@H]5/C=C\CCCCN(C)C(=O)[C@@H]4C3)cc(-c3nc(C(C)C)cs3)nc2c1C,CYP3A7,"enzyme activity, inhibitor, fluorescence",,"20 µM, 10 min, pH 7.4",inhibition,≥ 50%
N#Cc1cnn2c(NC3CC(F)(F)C3)cc(Nc3cccc(-n4cnnc4)c3)nc12,,metabolic stability,"male CD-1 mouse, liver microsomes","5 µM, 30 min, pH 7.4",compound remaining,75%
COc1c(-c2ccc3cc(NS(C)(=O)=O)ccc3c2)cc(-n2ccc(=O)[nH]c2=O)cc1C(C)(C)C,CYP3A7,"enzyme activity, inhibitor, fluorescence",,"20 µM, 10 min, pH 7.4",inhibition,≥ 50%
Cc1ccnc2c1NC(=O)c1cccnc1N2C1CC1,MT4,"cell growth or viability, MTT",,5 days,CC50,> 4 µg/mL
Cc1ccc(Cn2cc(C(=O)NN)c(=O)c3cc(Oc4ccccc4)ccc32)cc1,,metabolic stability,"male CD-1 mouse, liver microsomes","1 µM, 30 min",compound remaining,96%
CC(C)(C)OC(=O)N[C@H]1CCCCC/C=C\[C@@H]2C[C@@]2(C(=O)NS(=O)(=O)C2CC2)NC(=O)[C@@H]2C[C@@H](OC(=O)N3Cc4cccc(F)c4C3)CN2C1=O,CYP3A7,"enzyme activity, inhibitor, fluorescence",,"20 µM, 10 min, pH 7.4",inhibition,≥ 50%
C[C@@H](N)CN(C)c1ccc(Nc2cc(NC3CC3)n3ncc(C#N)c3n2)cc1-n1cnnc1,,metabolic stability,"male CD-1 mouse, liver microsomes","5 µM, 30 min, pH 7.4",compound remaining,84%
COC(=O)N[C@H](C(=O)N1CC2(CC2)C[C@H]1c1ncc(-c2ccc3c(c2)C(F)(F)c2cc(-c4ccc5nc([C@@H]6[C@H]7CC[C@H](C7)N6C(=O)[C@@H](NC(=O)OC)C(C)C)[nH]c5c4)ccc2-3)[nH]1)C(C)C,CYP3A7,"enzyme activity, inhibitor, fluorescence",,"20 µM, 10 min, pH 7.4",inhibition,≥ 50%
CCN(CCN)c1ccc(Nc2cc(NC3CC3)n3ncc(C#N)c3n2)cc1-n1cnnc1,,metabolic stability,"male CD-1 mouse, liver microsomes","5 µM, 30 min, pH 7.4",compound remaining,92%
O=[N+]([O-])c1ccccc1/C=N/c1c(-c2ccccc2)nc2ccc(Cl)cn12,MT4,"cell growth or viability, MTT",,5 days,CC50,> 125 µg/mL
